Data: ChEMBL document CHEMBL4145606, “Microcystins Containing Doubly Homologated Tyrosine Residues from a Microcystis aeruginosa Bloom: Structures and Cytotoxicity” (J Nat Prod, 2018)
Starred links: 1 amine or outer side, 2 acyl side, 3 side chain; linkers in the order of their positions; H or OH if unused. Positions of bridges follow the written chain, without caps; N, C: chain ends. Non-standard residues stand in square brackets, D forms with d. Residues, ends and D or L forms follow the SMILES beside them. Adda = CO[C@@H](Cc1ccccc1)[C@@H](C)/C=C(C)/C=C/[C@H](N[*:1])[C@H](C)C(=O)[*:2]; dAsp(3S-Me) = C[C@H](C(=O)[*:3])[C@@H](N[*:1])C(=O)[*:2]; d(γGlu) = O=C(O)[C@@H](CCC(=O)[*:2])N[*:1]; NMeDha = C=C(NC)C(=O)O

Tests used:
A549 = test: Cytotoxicity against human A549 cells assessed as reduction in cell viability after 72 hrs by MTT assay; type: functional, cell-based
In short: (§1)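 Cells seeded in 96-well plates and incubated overnight at 37 °C. Treated with a range of concentrations (∼35 to 0.1 μM) for ∼72 h at 37 °C. Viability read by MTT assay. EC50 estimated from the dose-response curves.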

HCT-116 = test: Cytotoxicity against human HCT116 cells assessed as reduction in cell viability after 72 hrs by MTT assay; type: functional, cell-based; in short: as §1

Row | Compound | EC50 (A549) [µM] | EC50 (HCT-116) [µM] | Activity (A549) | Activity (HCT-116)
1 | C=C1C(=O)N[C@H](C)C(=O)N[C@@H](CC(C)C)C(=O)N[C@@H](C(=O)O)[C@H](C)C(=O)N[C@@H](CCCNC(=N)N)C(=O)N[C@@H](/C=C/C(C)=C/[C@H](C)[C@H](Cc2ccccc2)OC)[C@H](C)C(=O)N[C@@H](C(=O)O)CCC(=O)N1C [MICROCYSTIN-LR] (R[Adda][d(γGlu)][NMeDha][dA]L[dAsp(3S-Me)]-OH; lactam N-7) | > 35 | 35 | – | –
2 | C=C1C(=O)N[C@H](CC(C)C)C(=O)N[C@@H](CC(C)C)C(=O)N[C@@H](C(=O)O)[C@H](C)C(=O)N[C@@H](Cc2ccc(O)cc2)C(=O)N[C@@H](/C=C/C(C)=C/[C@H](C)[C@H](Cc2ccccc2)OC)[C@H](C)C(=O)N[C@@H](C(=O)O)CCC(=O)N1C (Y[Adda][d(γGlu)][NMeDha][dL]L[dAsp(3S-Me)]-OH; lactam N-7) | 1.3 | 11 | Dose-dependent effect | Dose-dependent effect
3 | C=C1C(=O)N[C@H](C)C(=O)N[C@@H](CCc2ccc(O)cc2)C(=O)N[C@@H](C(=O)O)[C@H](C)C(=O)N[C@@H](CCCc2ccc(O)cc2)C(=O)N[C@@H](/C=C/C(C)=C/[C@H](C)[C@H](Cc2ccccc2)OC)[C@H](C)C(=O)N[C@@H](C(=O)O)CCC(=O)N1C | 0.36 | 3.3 | Dose-dependent effect | Dose-dependent effect
4 | C=C1C(=O)N[C@H](C)C(=O)N[C@@H](CCCc2ccc(O)cc2)C(=O)N[C@@H](C(=O)O)[C@H](C)C(=O)N[C@@H](CCCNC(=N)N)C(=O)N[C@@H](/C=C/C(C)=C/[C@H](C)[C@H](Cc2ccccc2)OC)[C@H](C)C(=O)N[C@@H](C(=O)O)CCC(=O)N1C | 18 | > 35 | – | –
